Tests used:
Type in all cases: functional, cell-based
HCT-15 = assay: Cytotoxicity against human HCT-15 cells by sulforhodamine B assay
In short: (§1)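 Log-phase cells seeded at 10⁴ cells/well and allowed to attach for 24 h at 37 °C, 5% CO₂. Then exposed to test samples over a 1:10 serial dilution series for 48 h under the same conditions, four replicate wells per condition. Fixed with 50% chilled TCA for 1 h at 4 °C, stained with sulforhodamine B, and the bound dye dissolved in Tris buffer.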

[1] = Cytotoxicity against human 502713 cells by sulforhodamine B assay; in short: as §1
HEp-2 = assay: Cytotoxicity against human HEP2 cells by sulforhodamine B assay; in short: as §1
A549 = assay: Cytotoxicity against human A549 cells by sulforhodamine B assay; in short: as §1
DU-145 = assay: Cytotoxicity against human DU145 cells by sulforhodamine B assay; in short: as §1
PC-3 = assay: Cytotoxicity against human PC-3 cells by sulforhodamine B assay; in short: as §1
SF-295 = assay: Cytotoxicity against human SF295 cells by sulforhodamine B assay; in short: as §1

Row | SMILES | IC50 (HCT-15) [µM] | IC50 [1] [µM] | IC50 (HEp-2) [µM] | IC50 (A549) [µM] | IC50 (DU-145) [µM] | IC50 (PC-3) [µM] | IC50 (SF-295) [µM]
1 | COc1cc([C@@H]2c3cc4c(cc3[C@@H](n3cc(CNc5cccc(Cl)c5)nn3)[C@H]3COC(=O)[C@H]23)OCO4)cc(OC)c1OC | 0.34 | 0.71 | 1.37 | 4.99 | 0.93 | 1.18 | 0.84
2 | COc1cc([C@@H]2c3cc4c(cc3[C@@H](n3cc(CNc5ccccc5C)nn3)[C@H]3COC(=O)[C@H]23)OCO4)cc(OC)c1O | 0.14 | 0.62 | 1.5 | 5.17 | 1.19 | 1.53 | 0.96
3 | COc1cc([C@@H]2c3cc4c(cc3[C@@H](n3cc(CNc5ccccc5)nn3)[C@H]3COC(=O)[C@H]23)OCO4)cc(OC)c1O | 0.4 | 0.68 | 2.96 | 7.46 | 1.09 | 1.03 | 0.7
4 | COc1cc([C@@H]2c3cc4c(cc3[C@@H](n3cc(CNc5cccc([N+](=O)[O-])c5)nn3)[C@H]3COC(=O)[C@H]23)OCO4)cc(OC)c1OC | 0.04 | 0.56 | 3.65 | 5.78 | 0.65 | 0.74 | 0.68
5 | COc1cc([C@@H]2c3cc4c(cc3[C@@H](n3cc(CNc5ccccc5)nn3)[C@H]3COC(=O)[C@H]23)OCO4)cc(OC)c1OC | 0.14 | 0.61 | 4.64 | 6.1 | 1.12 | 0.88 | 0.78
6 | COc1cc([C@@H]2c3cc4c(cc3[C@@H](n3cc(CNc5ccccc5C)nn3)[C@H]3COC(=O)[C@H]23)OCO4)cc(OC)c1OC | 0.36 | 0.78 | 9.14 | 7.88 | 1.06 | 1.09 | 1.94
7 | COc1cc([C@@H]2c3cc4c(cc3[C@@H](n3cc(CNc5cccc([N+](=O)[O-])c5)nn3)[C@H]3COC(=O)[C@H]23)OCO4)cc(OC)c1O | 1.55 | 1.19 | 4.1 | 7.43 | 4.37 | 6.63 | 4.2
8 | COc1cc([C@@H]2c3cc4c(cc3[C@@H](n3cc(CNc5cccc(Cl)c5)nn3)[C@H]3COC(=O)[C@H]23)OCO4)cc(OC)c1O | 4.22 | 0.98 | 1.22 | 8.63 | 4.16 | 1.37 | 3.11
9 | COc1cc([C@@H]2c3cc4c(cc3[C@@H](n3cc(CNc5ccccc5Cl)nn3)[C@H]3COC(=O)[C@H]23)OCO4)cc(OC)c1OC | 1.43 | 1.88 | 1.26 | 9.24 | 3.57 | 3.45 | 1
10 | COc1cc([C@@H]2c3cc4c(cc3[C@@H](O[C@@H]3O[C@@H]5CO[C@@H](C)O[C@H]5[C@H](O)[C@H]3O)[C@H]3COC(=O)[C@H]23)OCO4)cc(OC)c1O [ETOPOSIDE] | 1.48 | 2.42 | 2.15 | 5.62 | 3.85 | 17.4 | 13.3
11 | COc1cc([C@@H]2c3cc4c(cc3[C@H](O)[C@H]3COC(=O)[C@H]23)OCO4)cc(OC)c1OC [PODOFILOX] | 1 | 3.88 | 1.42 | 7.63 | 2.97 | 18.9 | 5.69

Reference: ChEMBL document CHEMBL1140198, “Studies on novel 4beta-[(4-substituted)-1,2,3-triazol-1-yl] podophyllotoxins as potential anticancer agents” (Eur J Med Chem, 2008)
